Screening results: PubChem BioAssay, Sanford-Burnham Center for Chemical Genomics
STEP inh: STEP phosphatase inhibitors, primary screen, biochemical, fluorescence intensity, uHTS; Tyrosine-protein phosphatase non-receptor type 5 (Homo sapiens), P54829; recombinant STEP, OMFP fluorogenic substrate; inhibition, % at 20 µM; actives 0.25% (n = 360,000);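 active means inhibition at 20 µM, scaled per plate between control wells, above about 37%, limit read from the data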;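 further: 0% = DMSO with enzyme and substrate and 100% = substrate only without enzyme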
Target sequence (P54829 whole entry, looked up): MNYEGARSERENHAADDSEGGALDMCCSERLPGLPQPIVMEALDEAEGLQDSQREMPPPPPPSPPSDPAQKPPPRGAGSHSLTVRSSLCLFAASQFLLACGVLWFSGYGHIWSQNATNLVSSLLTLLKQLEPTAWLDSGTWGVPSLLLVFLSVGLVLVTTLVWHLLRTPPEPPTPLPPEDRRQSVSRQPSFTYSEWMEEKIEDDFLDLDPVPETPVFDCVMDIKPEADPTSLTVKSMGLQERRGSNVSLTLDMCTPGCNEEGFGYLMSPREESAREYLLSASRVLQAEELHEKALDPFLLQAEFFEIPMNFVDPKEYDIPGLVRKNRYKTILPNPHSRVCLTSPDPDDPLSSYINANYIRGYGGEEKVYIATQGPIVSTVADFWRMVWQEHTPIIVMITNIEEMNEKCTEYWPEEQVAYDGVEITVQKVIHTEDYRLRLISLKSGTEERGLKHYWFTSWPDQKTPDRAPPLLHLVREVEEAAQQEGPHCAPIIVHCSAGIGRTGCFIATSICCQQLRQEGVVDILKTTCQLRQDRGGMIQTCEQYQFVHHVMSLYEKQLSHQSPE
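medium = Bis-Tris buffer pH 6.0, 2.5 mM DTT, 0.005% Tween 20 | test system = STEP (striatal-enriched tyrosine phosphatase) enzyme, cell-free | measure = normalized % inhibition | compound dosing = 20 µM, 1% DMSO | also added = 25 µM OMFP | schedule = reaction 20 min, ambient temperature | measured by = fluorescence read at 480 nm ex / 540 nm em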
SUMO1-SIM PPI: modulators of SUMO1 protein-protein interactions, primary screen, biochemical, uHTS | Small ubiquitin-related modifier 1 (Homo sapiens), P63165 | SUMO1 binding to a labelled peptide, TR-FRET, 1 h | inhibition, % at 20 µM | actives 0.33% (n = 360,000) | AID 602429, 2012; in the data active means inhibition above about 37%
DNMT1 block: human DNMT1 methyltransferase inhibitors, primary screen, biochemical, molecular beacon, fluorescence, HinP1I cleavage, uHTS | DNA (cytosine-5)-methyltransferase 1 (Homo sapiens), P26358 | actives 0.83% (n = 360,000) | AID 588458, 2011 | inhibition (reported as % activation of signal), % at 10 µM; in the data active means inhibition above about 50%
HKDC1 inhibitor: HKDC1 hexokinase inhibitors, primary screen, biochemical, fluorescence, uHTS; Q2TB90; recombinant HKDC1, G6PDH/diaphorase resazurin coupled fluorescence; actives 0.16% (n = 340,000); AID 493160, 2011; inhibition, % at 20 µM;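 active means inhibition above about 35% when tested at 20 µM, limit read from the data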;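 further: plate controls were DMSO wells with enzyme for no effect and DMSO wells lacking enzyme for full effect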
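Test system: Recombinant HKDC1 (HK5) hexokinase enzyme, produced in-house | Input: HKDC1 at 5 µg/mL | Buffer or medium: Tris pH 8.0 buffer with MgCl2, Tween-20, BSA, BME | Schedule: 90 min reaction incubation at room temperature, dark | Technique: Resazurin-to-resorufin fluorescence via G6PDH and diaphorase coupling, 525/613 nm | Controls: DMSO wells with and without enzyme mix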
Scp-1 inhibitor: Scp-1 phosphatase inhibitors, primary screen, biochemical, colorimetric, uHTS. actives 0.88% (n = 340,000). AID 493091, 2011. Recombinant Scp1, phosphopeptide, malachite green phosphate absorbance. Carboxy-terminal domain RNA polymerase II polypeptide A small phosphatase 1 (Homo …. inhibition, % at 20 µM;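 active means inhibition above about 50% at 20 µM, limit read from the data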;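 further: plate controls were DMSO wells with enzyme for no effect and wells lacking enzyme for full effect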
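System: truncated SCP-1 phosphatase (76-261aa); medium: Tris acetate buffer pH 5.5 with MgCl2 and Tween-20; incubation: 45 min room-temperature reaction, 5 min colour, 30 min stabiliser; compound: single 20 µM dose, 1% DMSO; reagent: Phosphorylated 17-residue peptide substrate; read-out: % inhibition at 20 µM; technique: colorimetric free-phosphate detection, absorbance 630 nm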
LMPTP inh: LMPTP phosphatase inhibitors, primary screen, biochemical, fluorescence intensity, uHTS; Low molecular weight phosphotyrosine protein phosphatase (Homo sapiens), P24666; AID 651560, 2012; actives 0.22% (n = 360,000); inhibition, % at 20 µM; recombinant LMPTP-A, OMFP fluorogenic substrate;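 active means compounds that cut the enzyme signal by at least half of the control window in the single-dose screen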;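 further: plate controls were DMSO wells with enzyme plus substrate for no effect and substrate without enzyme for full effect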
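test system = LMPTP-A | amount = 0.625 nM LMPTP-A final | reagent = fluorogenic phosphatase substrate OMFP at 400 µM final | incubation = 50 min at room temperature | benchmarks = no-enzyme low control, uninhibited high control | medium = Bis-Tris pH 6.0, DTT, detergent | signal = fluorescence intensity of OMFP turnover product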
DNMT1 confirm: DNMT1 methyltransferase inhibitor retest, confirmation, biochemical, molecular beacon, fluorescence, single concentration. actives 8% (n = 2,300). shares compounds with DNMT1 block. DNMT1 molecular beacon HinP1I cleavage. inhibition, % at 10 µM. AID 602385, 2012;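 active means average inhibition of at least 30% in the single-concentration confirmation test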
Beacon interf: beacon fluorescence artifact counter-screen; shares compounds with DNMT1 block; DNMT1 molecular beacon spectral interference counterscreen, fluorescence 485/520; activation (fluorescence interference), % at 10 µM; actives 1% (n = 2,300); AID 602387;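 active means activation of at least 30% at 10 µM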;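 further: DNMT1 catalytic domain with a HinP1I cleavage step and a FAM/dabcyl DNA beacon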
An asterisk follows results filed as active; / = no result given. Only some compounds are listed: those with a hit (about 1.8% of all), similar ones and a draw of the others.

SMILES | STEP inh | SUMO1-SIM PPI | DNMT1 block | HKDC1 inhibitor | Scp-1 inhibitor | LMPTP inh | DNMT1 confirm | Beacon interf
CCOC(=O)/C=c1\s/c(=C\c2ccc(C#N)cc2)c(=O)n1CC(=O)NCc1ccco1 | 1 | -7 | 50* | -15 | -5 | 2 | 0 | -4
O=C1Cn2c(nc3ccccc32)N1c1cccc(C(F)(F)F)c1 | -4 | 0 | -3 | 12 | -3 | 1 | / | /
CN(C)CCCN(C(=O)/C=C/c1cccs1)c1nc2ccc(F)cc2s1 | 2 | -15 | 5 | 0 | -6 | 0 | / | /
CCc1nnc(NC(=O)c2ccc(-c3ccc(Cl)cc3)o2)s1 | 1 | 1 | 68* | 8 | -6 | 21 | 5 | 2
O=C(Nc1ccc(-c2cn3ccccc3n2)cc1)c1ccc(Cl)cc1 | 9 | 3 | 53* | -3 | -1 | 36 | 3 | 8
O=C1NC(=S)S/C1=C\c1ccc(SCc2ccccc2)o1 | 12 | 7 | 82* | 7 | 31 | 7 | 10 | 1
CC(=O)Nc1ccc(OCc2cn(CC(=O)c3ccc(O)cc3)nn2)cc1 | 0 | 5 | 57* | / | / | 0 | 4 | -6
O=C(Nc1ccc(S(=O)(=O)NCc2ccco2)cc1)c1cccc(F)c1 | 8 | 5 | 84* | -3 | 34 | 1 | 8 | 7
Cc1cc(C(=O)c2ccccc2)cc(C)c1O | -1 | -9 | 7 | -2 | -5 | -2 | / | /
Cn1cc(/C=C(\C#N)C(=O)Nc2cccc([N+](=O)[O-])c2)c2ccccc21 | 4 | -3 | 61* | 4 | -1 | 4 | -3 | -3
COc1ccccc1C1=NC(c2ccc(F)cc2)N=C1C (stereo not drawn) | 1 | 1 | 74* | 1 | -2 | 0 | 3 | 2
Cc1ccccc1Nc1nn2c(=O)c3ccccc3nc2s1 | 2 | 22 | -5 | 4 | -20 | 1 | / | /
Cc1ccc(-n2nc3ccc(NC(=O)/C=C/c4ccco4)cc3n2)cc1 | 7 | 6 | 104* | -3 | 38 | 8 | 18 | 4
COc1ccc(/C=C2\C(=O)NC(=O)c3ccccc32)cc1OC | 7 | 8 | 74* | 18 | 0 | 10 | -2 | 1
COC1=Nc2ccccc2N2CCN=C12 | 4 | -6 | 3 | / | / | -2 | / | /
COc1cccc(CNC(=O)Cn2cccc2)c1 | -3 | -2 | 1 | -5 | 5 | -1 | / | /
O=C(CC1C[C@H](C(=O)N2CCCCC2)[C@@]2(CCc3ccccc3)c3[nH]c4ccccc4c3CCN2C1=O)NCCC1=CCCCC1 (stereo partly drawn) | 11 | 2 | 60* | -3 | 4 | 2 | 4 | 7
COC(=O)C(=Cc1ccncc1)c1cccc2ccccc12 | 0 | -13 | -1 | / | / | 0 | / | /
O=C(c1ccccc1)c1coc2ccc(O)c(Cl)c12 | -1 | 2 | 2 | -5 | -4 | 1 | / | /
Cc1cc(N2CCN(C)CC2)nc(-c2ccccc2O)n1 | 0 | 5 | 0 | -3 | -11 | 0 | / | /
CCC(=O)N1N=C(c2c(-c3ccccc3)c3cc(Cl)ccc3[nH]c2=O)CC1c1ccco1 (stereo not drawn) | 2 | 2 | 52* | -16 | -4 | -1 | 0 | 1
Cc1cc(C)cc(OCC(=O)OCC(=O)N2CCc3ccccc32)c1 | -1 | 1 | -1 | -2 | -10 | 1 | / | /
